Test results as given in ChEMBL document CHEMBL1759994, “The discovery and synthesis of potent zwitterionic inhibitors of renin” (Bioorg Med Chem Lett, 2011).

What was measured:
Renin [1] = target: T1, Renin (Homo sapiens, UniProt P00797); test: Inhibition of human recombinant renin in PBS buffer using tetradecapeptide at pH 7.4
T1 sequence (P00797 whole entry): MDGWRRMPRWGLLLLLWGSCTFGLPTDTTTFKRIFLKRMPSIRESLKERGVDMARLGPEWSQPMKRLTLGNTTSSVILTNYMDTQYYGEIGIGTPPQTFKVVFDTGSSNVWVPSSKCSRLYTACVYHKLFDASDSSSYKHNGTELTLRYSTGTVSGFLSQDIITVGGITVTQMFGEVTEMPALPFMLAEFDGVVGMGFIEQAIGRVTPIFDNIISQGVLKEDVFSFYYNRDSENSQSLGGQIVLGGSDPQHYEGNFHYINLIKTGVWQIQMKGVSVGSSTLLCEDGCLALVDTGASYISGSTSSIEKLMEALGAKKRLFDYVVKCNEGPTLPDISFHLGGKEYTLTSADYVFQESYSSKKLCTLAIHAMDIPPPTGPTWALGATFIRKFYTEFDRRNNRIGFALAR

Renin [2] = target: T1, Renin; test: Inhibition of human recombinant renin in human citreated-plasma
[3] = target: Voltage-gated inwardly rectifying potassium channel KCNH2 (Homo sapiens, UniProt Q12809); test: Binding affinity to human ERG
Sequence of Voltage-gated inwardly rectifying potassium channel KCNH2 (Q12809 whole entry): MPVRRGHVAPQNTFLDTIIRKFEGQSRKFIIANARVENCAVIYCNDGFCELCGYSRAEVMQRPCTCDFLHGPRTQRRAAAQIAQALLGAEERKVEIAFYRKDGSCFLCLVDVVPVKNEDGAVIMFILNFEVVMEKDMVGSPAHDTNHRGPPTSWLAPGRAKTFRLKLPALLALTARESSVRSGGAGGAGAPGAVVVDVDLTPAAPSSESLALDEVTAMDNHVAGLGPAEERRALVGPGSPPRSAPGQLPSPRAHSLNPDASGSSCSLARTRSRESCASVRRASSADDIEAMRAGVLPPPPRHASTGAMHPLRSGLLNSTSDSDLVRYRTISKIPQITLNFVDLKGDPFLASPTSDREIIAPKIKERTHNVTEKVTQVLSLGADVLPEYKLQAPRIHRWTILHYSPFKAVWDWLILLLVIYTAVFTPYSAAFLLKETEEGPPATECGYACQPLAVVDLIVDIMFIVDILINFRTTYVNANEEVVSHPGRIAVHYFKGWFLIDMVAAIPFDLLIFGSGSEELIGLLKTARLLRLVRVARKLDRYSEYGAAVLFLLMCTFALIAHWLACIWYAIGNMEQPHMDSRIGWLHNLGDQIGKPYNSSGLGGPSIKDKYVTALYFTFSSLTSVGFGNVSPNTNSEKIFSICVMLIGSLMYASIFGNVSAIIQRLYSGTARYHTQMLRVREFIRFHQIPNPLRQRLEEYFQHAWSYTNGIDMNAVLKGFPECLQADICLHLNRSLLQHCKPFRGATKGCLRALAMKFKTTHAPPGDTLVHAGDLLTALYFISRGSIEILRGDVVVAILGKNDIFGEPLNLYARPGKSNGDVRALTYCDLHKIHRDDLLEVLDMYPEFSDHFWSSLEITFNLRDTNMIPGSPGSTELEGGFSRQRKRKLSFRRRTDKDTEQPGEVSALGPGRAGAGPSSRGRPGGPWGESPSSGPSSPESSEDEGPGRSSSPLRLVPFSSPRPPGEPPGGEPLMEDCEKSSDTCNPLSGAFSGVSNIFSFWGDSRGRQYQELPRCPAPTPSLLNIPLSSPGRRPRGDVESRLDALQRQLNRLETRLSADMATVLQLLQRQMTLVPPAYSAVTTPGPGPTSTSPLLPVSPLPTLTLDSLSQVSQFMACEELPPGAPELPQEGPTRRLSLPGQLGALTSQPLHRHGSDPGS

Cytochrome P450 3A4 [4] = target: T2, Cytochrome P450 3A4 (Homo sapiens, UniProt P08684); test: Inhibition of human CYP3A4 in human liver microsomes assessed as formation of 6beta-hydroxy-testosterone using testosterone as substrate by high throughput mass spectrometry in absence of NADPH; format: ADME, Microsome
T2 sequence (P08684 whole entry): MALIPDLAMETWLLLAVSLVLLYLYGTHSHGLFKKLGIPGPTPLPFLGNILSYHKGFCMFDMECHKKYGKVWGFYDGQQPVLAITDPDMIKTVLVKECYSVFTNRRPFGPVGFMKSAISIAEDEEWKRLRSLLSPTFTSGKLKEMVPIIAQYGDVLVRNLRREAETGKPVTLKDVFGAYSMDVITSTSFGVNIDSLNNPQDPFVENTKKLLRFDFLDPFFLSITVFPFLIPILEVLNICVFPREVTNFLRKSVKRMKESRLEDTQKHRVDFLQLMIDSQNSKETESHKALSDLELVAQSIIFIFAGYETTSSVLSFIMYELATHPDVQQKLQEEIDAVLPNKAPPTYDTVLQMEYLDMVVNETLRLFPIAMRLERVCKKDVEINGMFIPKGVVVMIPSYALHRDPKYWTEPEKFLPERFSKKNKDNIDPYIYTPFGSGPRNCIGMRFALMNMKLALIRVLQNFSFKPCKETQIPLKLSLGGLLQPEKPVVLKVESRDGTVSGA

CYP3A4 = CYP3A4 (Homo sapiens, UniProt P08684); test: Ratio of IC50 for human CYP3A4 in absence of NADPH to IC50 for human CYP3A4 preincubated for 30 mins in presence of NADPH; conditions: read-out: Ratio IC50
Sequence of CYP3A4 (P08684 whole entry): as above

Cytochrome P450 3A4 [5] = target: T2, Cytochrome P450 3A4; test: Inhibition of human CYP3A4 in human liver microsomes assessed as formation of 6beta-hydroxy-testosterone using testosterone as substrate by high throughput mass spectrometry preincubated for 30 mins in presence of NADPH; format: ADME, Microsome
Blood [6] = test: Metabolic stability in human whole blood assessed as conversion to (1R,2R)-2-((3-(((3R,4S)-N-cyclopropyl-4-(4-(2-(2,6-dichloro-4-methylphenoxy)ethoxy)phenyl)piperidine-3-carboxamido)methyl)-5-(3-methoxypropyl)phenoxy)methyl)cyclopropanecarboxylic acid after 20 mins; format: ADME, tissue-based
Method in brief: (§1)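 Prodrugs were incubated for 20 min in rat or human whole blood, or in rat or human liver S9 fraction (n = 2). The read-out was % conversion to the parent carboxylic acid.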

Liver [7] = test: Metabolic stability in Sprague-Dawley rat liver S9 fraction assessed as conversion to (1R,2R)-2-((3-(((3R,4S)-N-cyclopropyl-4-(4-(2-(2,6-dichloro-4-methylphenoxy)ethoxy)phenyl)piperidine-3-carboxamido)methyl)-5-(3-methoxypropyl)phenoxy)methyl)cyclopropanecarboxylic acid after 20 mins; format: ADME, subcellular; conditions: s9, 20 min; method in brief: as §1
[8] = AUC (0 to 24 hrs) in Sprague-Dawley rat at 30 mg/kg, po as 0.5% methocel suspension; format: ADME, organism-based; set-up: time < 24 hr, dose 30 mg/kg, route oral; conditions: plasma
Blood [9] = test: Metabolic stability in Sprague-Dawley rat whole blood assessed as conversion to (1R,2R)-2-((3-(((3R,4S)-N-cyclopropyl-4-(4-(2-(2,6-dichloro-4-methylphenoxy)ethoxy)phenyl)piperidine-3-carboxamido)methyl)-5-(3-methoxypropyl)phenoxy)methyl)cyclopropanecarboxylic acid after 20 mins; format: ADME, tissue-based; method in brief: as §1
Liver [10] = test: Metabolic stability in human liver S9 fraction assessed as conversion to (1R,2R)-2-((3-(((3R,4S)-N-cyclopropyl-4-(4-(2-(2,6-dichloro-4-methylphenoxy)ethoxy)phenyl)piperidine-3-carboxamido)methyl)-5-(3-methoxypropyl)phenoxy)methyl)cyclopropanecarboxylic acid after 20 mins; format: ADME, subcellular; conditions: s9, 20 min; method in brief: as §1
[11] = AUC (0 to 24 hrs) in Sprague-Dawley rat at 20 mg/kg, po as 0.5% methocel suspension; format: ADME, organism-based; set-up: time < 24 hr, dose 20 mg/kg, route oral; conditions: plasma
[12] = Oral bioavailability in Sprague-Dawley rat at 30 mg/kg as 0.5% methocel suspension; format: ADME, organism-based; conditions: in vivo
[13] = Clearance in Sprague-Dawley rat at 30 mg/kg, po in 0.5% methocel and 3 to 5 mg/kg, iv in 60% PEG 200; conditions: in vivo

Structure (SMILES) | IC50 (Renin [1]) | IC50 (Renin [2]) | Ki [3] | IC50 (Cytochrome P450 3A4 [4]) | IC50 shift (CYP3A4) | IC50 (Cytochrome P450 3A4 [5]) | Activity (Blood [6]) | Activity (Liver [7]) | AUC(0-t) at 24 h [8] | Activity (Blood [9]) | Activity (Liver [10]) | AUC(0-t) at 24 h [11] | bioavailability [12] | clearance [13]
COCCCc1cc(CN(C(=O)[C@H]2CNCC[C@@H]2c2ccc(OCCOc3c(Cl)cc(C)cc3Cl)cc2)C2CC2)cc(OCC2(CC#N)CC2)c1 | 0.028 nM | 10.9 nM | 60 nM | 19600 nM | 14.1 | 1400 nM | – | – | – | – | – | – | – | –
COCCCc1cc(CN(C(=O)[C@H]2CNCC[C@@H]2c2ccc(OCCOc3c(Cl)cc(C)cc3Cl)cc2)C2CC2)cc(OCCOC)c1 | – | – | 80 nM | 21600 nM | – | 2400 nM | – | – | – | – | – | – | – | –
COCCCc1cc(CN(C(=O)[C@H]2CNCC[C@@H]2c2ccc(OCCOc3c(Cl)cc(C)cc3Cl)cc2)C2CC2)cc(OCCN(C)C)c1 | – | – | 180 nM | 22700 nM | – | 1400 nM | – | – | – | – | – | – | – | –
COCCCc1cc(CN(C(=O)[C@H]2CNCC[C@@H]2c2ccc(OCCOc3c(Cl)cc(C)cc3Cl)cc2)C2CC2)cc(OCCCNS(C)(=O)=O)c1 | 0.028 nM | 2.9 nM | 80 nM | – | – | – | – | – | – | – | – | – | – | –
CCNC(=O)NCCCOc1cc(CCCOC)cc(CN(C(=O)[C@H]2CNCC[C@@H]2c2ccc(OCCOc3c(Cl)cc(C)cc3Cl)cc2)C2CC2)c1 | 0.022 nM | 3.3 nM | 150 nM | 6300 nM | 2.6 | 2400 nM | – | – | – | – | – | – | – | –
COCCCc1cc(CN(C(=O)[C@H]2CNCC[C@@H]2c2ccc(OCCOc3c(Cl)cc(C)cc3Cl)cc2)C2CC2)cc(OCC(C)(C)O)c1 | – | – | 130 nM | > 50000 nM | – | 5600 nM | – | – | – | – | – | – | – | –
COCCCc1cc(CN(C(=O)[C@H]2CNCC[C@@H]2c2ccc(OCCOc3c(Cl)cc(C)cc3Cl)cc2)C2CC2)cc(OC[C@H]2C[C@@H]2C(=O)OCC(=O)N(C)C)c1 | – | – | 200 nM | – | – | – | 1% | 66% | 3500 nM·h | 100% | – | – | – | –
CCOC(=O)OC(C)OC(=O)[C@H]1C[C@@H]1COc1cc(CCCOC)cc(CN(C(=O)[C@H]2CNCC[C@@H]2c2ccc(OCCOc3c(Cl)cc(C)cc3Cl)cc2)C2CC2)c1 (stereo partly specified) | – | – | – | – | – | – | 38% | 81% | – | 100% | 90% | – | – | –
COCCCc1cc(CN(C(=O)[C@H]2CNCC[C@@H]2c2ccc(OCCOc3c(Cl)cc(C)cc3Cl)cc2)C2CC2)cc(OC[C@H]2C[C@@H]2C(=O)OCOC(=O)C(C)(C)C)c1 | – | – | 40 nM | – | – | – | 56% | 83% | 200 nM·h | 100% | 95% | – | – | –
COCCCc1cc(CN(C(=O)[C@H]2CN(C(=O)OCc3oc(=O)oc3C)CC[C@@H]2c2ccc(OCCOc3c(Cl)cc(C)cc3Cl)cc2)C2CC2)cc(OC[C@H]2C[C@@H]2C(=O)O)c1 | – | – | 3700 nM | – | – | – | 11% | 98% | – | 93% | 99% | 200 nM·h | – | –
COCCCc1cc(CN(C(=O)[C@H]2CNCC[C@@H]2c2ccc(OCCOc3c(Cl)cc(C)cc3Cl)cc2)C2CC2)cc(OCC2(CC(=O)O)CC2)c1 | 0.04 nM | – | 1000 nM | > 50000 nM | – | > 50000 nM | – | – | 200 nM·h | – | – | – | 2% | 2.94 L/h/kg
COCCCc1cc(CN(C(=O)[C@H]2CNCC[C@@H]2c2ccc(OCCOc3c(Cl)cc(C)cc3Cl)cc2)C2CC2)cc(OCC(C)(C)C(=O)O)c1 | 0.06 nM | 29.6 nM | 600 nM | > 50000 nM | – | > 50000 nM | – | – | 1100 nM·h | – | – | – | 9% | 2.64 L/h/kg
COCCCc1cc(CN(C(=O)[C@H]2CNCC[C@@H]2c2ccc(OCCOc3c(Cl)cc(C)cc3Cl)cc2)C2CC2)cc(OCCC(C)(C)C(=O)O)c1 | 0.02 nM | 9 nM | 400 nM | > 50000 nM | – | > 50000 nM | – | – | 2100 nM·h | – | – | – | 13% | 2.58 L/h/kg
COCCCc1cc(CN(C(=O)[C@H]2CNCC[C@@H]2c2ccc(OCCOc3c(Cl)cc(C)cc3Cl)cc2)C2CC2)cc(OCCCC(C)(C)C(=O)O)c1 | 0.01 nM | 6.1 nM | 200 nM | > 50000 nM | – | > 50000 nM | – | – | 16000 nM·h | – | – | – | 22% | 0.582 L/h/kg
CCC(CC)(CCOc1cc(CCCOC)cc(CN(C(=O)[C@H]2CNCC[C@@H]2c2ccc(OCCOc3c(Cl)cc(C)cc3Cl)cc2)C2CC2)c1)C(=O)O | – | – | 400 nM | > 50000 nM | – | > 50000 nM | – | – | 6100 nM·h | – | – | – | 26% | 1.74 L/h/kg
COCCCc1cc(CN(C(=O)[C@H]2CNCC[C@@H]2c2ccc(OCCOc3c(Cl)cc(C)cc3Cl)cc2)C2CC2)cc(OCCC2(C(=O)O)CCCC2)c1 | 0.01 nM | 12.4 nM | 500 nM | > 50000 nM | – | > 50000 nM | – | – | 3300 nM·h | – | – | – | 15% | 1.62 L/h/kg
COCCCc1cc(CN(C(=O)[C@H]2CNCC[C@@H]2c2ccc(OCCOc3c(Cl)cc(C)cc3Cl)cc2)C2CC2)cc(OCC[C@](C)(OC)C(=O)O)c1 | 0.06 nM | 2.1 nM | 2300 nM | > 50000 nM | – | > 50000 nM | – | – | 1200 nM·h | – | – | – | 3% | 1.38 L/h/kg
COCCCc1cc(CN(C(=O)[C@H]2CNCC[C@@H]2c2ccc(OCCOc3c(Cl)cc(C)cc3Cl)cc2)C2CC2)cc(OC[C@H]2C[C@@H]2C(=O)NS(C)(=O)=O)c1 | 0.01 nM | 2.1 nM | 500 nM | > 50000 nM | – | > 50000 nM | – | – | – | – | – | – | 0% | 1.56 L/h/kg
COCCCc1cc(CN(C(=O)[C@H]2CNCC[C@@H]2c2ccc(OCCOc3c(Cl)cc(C)cc3Cl)cc2)C2CC2)cc(OCC2(Cc3nn[nH]n3)CC2)c1 | – | 5.3 nM | 500 nM | > 50000 nM | – | > 50000 nM | – | – | – | – | – | – | 0% | 2.76 L/h/kg
